Measurements published in ChEMBL document CHEMBL1146048, “Imidazo[1,2-a]pyrazin-8-ones, imidazo[1,2-d][1,2,4]triazin-8-ones and imidazo[2,1-f][1,2,4]triazin-8-ones as alpha2/alpha3 subtype selective GABA A agonists for the treatment of anxiety” (Bioorg Med Chem Lett, 2006).
Calls of active or inactive are those of the source. The rule behind the calls is not given here.

Experiments:
[1] = target: T1, GABA-A receptor; alpha-1/beta-3/gamma-2 (Homo sapiens, UniProt P14867+P18507+P28472); assay: Displacement of [3H]Ro-151788 from human recombinant GABA-Aalpha1 receptor plus beta3gamma2; assay type: protein-complex assay
T1 sequence (P14867 whole entry): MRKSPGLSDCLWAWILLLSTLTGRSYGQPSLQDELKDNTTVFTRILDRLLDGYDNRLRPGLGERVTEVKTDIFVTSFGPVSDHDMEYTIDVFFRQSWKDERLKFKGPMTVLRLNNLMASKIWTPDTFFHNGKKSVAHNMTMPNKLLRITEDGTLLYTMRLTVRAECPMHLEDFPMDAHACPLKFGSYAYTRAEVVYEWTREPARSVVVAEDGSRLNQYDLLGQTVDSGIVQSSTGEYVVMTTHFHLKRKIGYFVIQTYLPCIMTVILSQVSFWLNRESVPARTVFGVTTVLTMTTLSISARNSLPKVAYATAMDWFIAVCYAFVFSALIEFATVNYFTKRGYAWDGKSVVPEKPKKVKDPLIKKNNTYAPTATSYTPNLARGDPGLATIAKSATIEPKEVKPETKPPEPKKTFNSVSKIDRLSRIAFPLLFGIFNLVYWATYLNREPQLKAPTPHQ
T1 sequence (P18507 whole entry): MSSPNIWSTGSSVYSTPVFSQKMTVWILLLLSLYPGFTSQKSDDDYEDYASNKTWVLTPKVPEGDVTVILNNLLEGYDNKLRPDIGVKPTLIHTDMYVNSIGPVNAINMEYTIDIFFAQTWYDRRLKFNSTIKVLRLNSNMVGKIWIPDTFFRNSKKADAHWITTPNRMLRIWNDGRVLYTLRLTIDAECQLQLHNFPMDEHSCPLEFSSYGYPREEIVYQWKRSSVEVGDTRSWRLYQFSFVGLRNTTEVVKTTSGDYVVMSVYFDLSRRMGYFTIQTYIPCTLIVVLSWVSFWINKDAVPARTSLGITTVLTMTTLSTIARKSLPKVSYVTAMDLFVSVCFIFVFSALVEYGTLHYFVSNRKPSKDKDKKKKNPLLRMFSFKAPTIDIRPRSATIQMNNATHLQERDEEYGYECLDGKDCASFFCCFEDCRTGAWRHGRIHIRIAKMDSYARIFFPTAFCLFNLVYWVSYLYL
T1 sequence (P28472 whole entry): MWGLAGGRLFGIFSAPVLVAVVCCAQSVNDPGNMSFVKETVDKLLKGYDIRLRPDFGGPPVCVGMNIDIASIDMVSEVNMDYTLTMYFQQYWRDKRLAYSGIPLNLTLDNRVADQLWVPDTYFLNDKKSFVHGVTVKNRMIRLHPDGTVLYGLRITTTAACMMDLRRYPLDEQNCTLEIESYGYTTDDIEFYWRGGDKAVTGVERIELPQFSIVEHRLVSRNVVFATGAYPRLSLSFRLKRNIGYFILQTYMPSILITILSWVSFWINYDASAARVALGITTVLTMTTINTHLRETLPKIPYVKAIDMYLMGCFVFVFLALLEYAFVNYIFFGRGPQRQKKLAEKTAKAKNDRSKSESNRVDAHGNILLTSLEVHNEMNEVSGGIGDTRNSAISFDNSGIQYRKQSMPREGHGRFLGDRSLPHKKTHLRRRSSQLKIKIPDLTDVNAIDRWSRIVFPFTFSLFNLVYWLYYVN
How it was run: (§1)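 Stably expressed human recombinant αxβ3γ2 GABAA receptors (x = 1, 3 or 5), benzodiazepine site. Competition against 1.8 nM [3H]Ro15-1788. IC50 for inhibition of binding converted to Ki by Cheng–Prusoff. Mean of 3–6 determinations.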

[2] = target: T2, GABA-A receptor; alpha-3/beta-3/gamma-2 (Homo sapiens, UniProt P18507+P28472+P34903); assay: Displacement of [3H]Ro-151788 from human recombinant GABA-Aalpha3 receptor plus beta3gamma2; assay type: protein-complex assay; how it was run: as §1
T2 sequence (P18507 whole entry): T1 sequence (P18507 whole entry)
T2 sequence (P28472 whole entry): T1 sequence (P28472 whole entry)
T2 sequence (P34903 whole entry): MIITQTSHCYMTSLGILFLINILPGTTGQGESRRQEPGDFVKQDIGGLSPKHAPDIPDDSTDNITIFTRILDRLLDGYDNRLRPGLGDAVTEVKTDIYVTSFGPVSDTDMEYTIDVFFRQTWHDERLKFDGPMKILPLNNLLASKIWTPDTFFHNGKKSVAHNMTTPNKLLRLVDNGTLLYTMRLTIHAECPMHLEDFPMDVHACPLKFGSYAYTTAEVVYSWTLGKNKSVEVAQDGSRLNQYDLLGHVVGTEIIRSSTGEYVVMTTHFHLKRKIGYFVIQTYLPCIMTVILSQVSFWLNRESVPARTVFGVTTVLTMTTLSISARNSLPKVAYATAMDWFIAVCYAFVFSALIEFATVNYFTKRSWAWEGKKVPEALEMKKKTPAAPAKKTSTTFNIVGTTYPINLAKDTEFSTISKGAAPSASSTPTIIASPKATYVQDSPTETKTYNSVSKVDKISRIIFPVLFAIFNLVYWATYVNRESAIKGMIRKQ

[3] = target: T3, GABA-A receptor; alpha-5/beta-3/gamma-2 (Homo sapiens, UniProt P18507+P28472+P31644); assay: Displacement of [3H]Ro-151788 from human recombinant GABA-Aalpha5 receptor plus beta3gamma2; assay type: protein-complex assay; how it was run: as §1
T3 sequence (P18507 whole entry): T1 sequence (P18507 whole entry)
T3 sequence (P28472 whole entry): T1 sequence (P28472 whole entry)
T3 sequence (P31644 whole entry): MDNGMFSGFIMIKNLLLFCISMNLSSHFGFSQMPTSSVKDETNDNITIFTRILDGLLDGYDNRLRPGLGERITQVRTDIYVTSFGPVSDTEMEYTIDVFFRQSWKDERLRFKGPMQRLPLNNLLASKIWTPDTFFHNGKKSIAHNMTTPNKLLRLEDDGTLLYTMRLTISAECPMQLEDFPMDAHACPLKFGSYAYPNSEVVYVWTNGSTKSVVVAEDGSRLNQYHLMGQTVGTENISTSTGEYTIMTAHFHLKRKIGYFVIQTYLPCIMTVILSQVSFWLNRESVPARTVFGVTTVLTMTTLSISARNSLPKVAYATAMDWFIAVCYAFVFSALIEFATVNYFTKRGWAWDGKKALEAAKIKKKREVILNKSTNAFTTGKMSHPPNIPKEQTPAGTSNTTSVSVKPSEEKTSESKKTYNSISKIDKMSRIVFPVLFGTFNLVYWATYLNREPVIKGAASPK

[4] = target: GABA-A receptor; alpha-1/beta-3/gamma-2 (Homo sapiens) (UniProt P14867+P18507+P28472); assay: Efficacy against human recombinant GABA-Aalpha1 receptor plus beta-3-gamma-2 expressed in L(tk-) cells by whole cell patch clamp method; assay type: functional, cell-based
How it was run: (§2)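 Whole-cell patch clamp on L(tk-) cells stably expressing α1β3γ2 or α3β3γ2 GABAA receptors. Test compound modulation of current evoked by a sub-maximal (EC20) GABA concentration. Means of at least seven independent experiments.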

[5] = target: GABA-A receptor; alpha-3/beta-3/gamma-2 (Homo sapiens) (UniProt P18507+P28472+P34903); assay: Efficacy against human recombinant GABA-Aalpha3 receptor plus beta-3-gamma-2 expressed in L(tk-) cells by whole cell patch clamp method; assay type: functional, cell-based; how it was run: as §2
[6] = target: GABA-A receptor; alpha-5/beta-3/gamma-2 (Homo sapiens) (UniProt P18507+P28472+P31644); assay: Efficacy against human recombinant GABA-Aalpha5 receptor plus beta-3-gamma-2 expressed in L(tk-) cells by whole cell patch clamp method; assay type: functional, cell-based
How it was run: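 Human α5β3γ2 GABA-A receptors stably expressed in L(tk-) cells; whole-cell patch clamp recording. Test compound applied against the current evoked by a sub-maximal GABA concentration (EC20), and efficacy expressed as the change in that current. Values are means of at least seven independent experiments.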

[7] = Bioavailability in rat; assay type: ADME, organism-based; conditions: in vivo
[8] = Plasma clearance in rat; assay type: ADME, organism-based
[9] = Half life in rat; assay type: ADME, organism-based; conditions: in vivo
[10] = target: T4, GABA-A receptor; anion channel (Rattus norvegicus) (UniProt O09028+P15431+P18506+P18508+P19969+P20236+P23574+P23576+P28471+P28473+P30191+P62813+P63079+P63138+Q91ZM7+Q9ES14); assay: Displacement of [3H]Ro-151788 from GABA-Aalpha receptor in rat po; assay type: functional
Rattus norvegicus [11] = assay: Anxiolytic activity in rat elevated plus maze assay at 3 mg/kg, po; assay type: functional, organism-based; set-up: dose 3 mg/kg
[12] = target: T4, GABA-A receptor; anion channel (Rattus norvegicus); assay: Receptor occupancy at BZ site of GABA-Aalpha receptor in rat at 3 mg/kg, po; assay type: functional, organism-based; set-up: dose 3 mg/kg
Rattus norvegicus [13] = assay: Activity in rat beam walking assay at 100 mg/kg, po; assay type: functional, organism-based; set-up: dose 100 mg/kg

Ki [1]	Ki [2]	Ki [3]	Efficacy [4]	Efficacy [5]	bioavailability [7]	clearance [8]	half-life [9]	ID50 [10]	Activity [12]	SMILES	Efficacy [6]	Activity (Rattus norvegicus [11])	Activity (Rattus norvegicus [13])
2.5 nM	4.6 nM	4.8 nM	-46%	–	–	–	–	–	–	Cn1cnn2c(-c3ccc(F)c(-c4ccc(F)cc4C#N)c3)cnc2c1=O	–	–	–
0.28 nM	0.9 nM	0.15 nM	-8%	43%	38%	17 mL/min/kg	300 min	0.7 mg/kg	86%	CCn1ccn2c(-c3ccc(F)c(-c4ccc(F)cc4C#N)c3)cnc2c1=O	-4%	Active	inactive
0.7 nM	1.9 nM	0.39 nM	-27%	44%	–	–	–	–	–	Cn1ccn2c(-c3ccc(F)c(-c4ccc(F)cc4C#N)c3)cnc2c1=O	–	–	–
1.4 nM	–	0.52 nM	–	–	–	–	–	–	–	CC(C)(O)c1ccn2c(-c3ccc(F)c(-c4cccnc4)c3)cnc2n1	–	–	–
0.16 nM	0.59 nM	0.19 nM	3%	28%	–	–	–	–	–	Cn1ccn2c(-c3ccc(F)c(-c4c(F)cccc4C#N)c3)cnc2c1=O	–	–	–
0.53 nM	0.7 nM	0.1 nM	27%	51%	–	–	–	–	–	Cn1ccn2c(-c3ccc(F)c(-c4ccccc4C#N)c3)cnc2c1=O	–	–	–
2.4 nM	3.4 nM	0.95 nM	-19%	-7%	–	–	–	–	–	CCn1ncn2c(-c3ccc(F)c(-c4ccc(F)cc4C#N)c3)cnc2c1=O	–	–	–
6.5 nM	4.7 nM	2.3 nM	-9%	1%	–	–	–	–	–	Cn1ncn2c(-c3ccc(F)c(-c4ccc(F)cc4C#N)c3)cnc2c1=O	–	–	–

SMILES	Ki [1]	Ki [2]	Ki [3]	Efficacy [4]	Efficacy [5]	bioavailability [7]	clearance [8]	half-life [9]	ID50 [10]	Activity [12]	Efficacy [6]	Activity (Rattus norvegicus [11])	Activity (Rattus norvegicus [13])
CC(C)(O)c1cnn2c(-c3ccc(F)c(-c4c(F)cccc4C#N)c3)cnc2n1	0.6 nM	1.5 nM	0.9 nM	4%	65%	–	–	–	–	–	44%	–	–
